Laboratory results published in ChEMBL document CHEMBL1153433, “Design and synthesis of 2-amino-4-methylpyridine analogues as inhibitors for inducible nitric oxide synthase and in vivo evaluation of [18F]6-(2-fluoropropyl)-4-methyl-pyridin-2-amine as a potential PET tracer for inducible nitric oxide synthase” (J Med Chem, 2009).

Columns and labels:
Brain [1] = experiment: Biodistribution in C57BL/6N mouse brain at 50 uCi/110 uL, iv after 1 hr; assay type: ADME, organism-based; conditions: in vivo
Method in brief: (§1)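 Untreated (control) male C57BL/6N mice aged 6-8 weeks. HPLC-purified tracer, ~50 μCi in 10% ethanol/saline, given i.v. via the tail vein. Mice were sacrificed at 5 min, 30 min, 1 h and 2 h post-injection. Tissues were removed, weighed and gamma-counted against diluted injectate standards. Data are %ID/g, mean ± SD, n = 4.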

Muscle tissue [2] = experiment: Biodistribution in C57BL/6N mouse muscle at 50 uCi/110 uL, iv after 5 mins; assay type: ADME, organism-based; conditions: in vivo; method in brief: as §1
Brain [3] = experiment: Biodistribution in C57BL/6N mouse brain at 50 uCi/110 uL, iv after 5 mins; assay type: ADME, organism-based; conditions: in vivo; method in brief: as §1
Kidney [4] = experiment: Biodistribution in LPS treated C57BL/6N mouse kidney at 50 uCi/110 uL, iv administered 6 hrs […] LPS challenge measured after 1 hr post drug dose; assay type: ADME, organism-based; conditions: in vivo
Method in brief: (§2)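 Male C57BL/6N mice aged 6-8 weeks received E. coli O127:B8 LPS in PBS, 10 mg/kg i.v., 6 h before tracer. Tracer ~50 μCi in 10% ethanol/saline, i.v. tail vein. Sacrifice was at 5 min, 30 min, 1 h or 2 h post-injection. Organs were weighed and gamma-counted with injectate standards. Data are %ID/g, mean ± SD, n = 4.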

Brain [5] = experiment: Biodistribution in LPS treated C57BL/6N mouse brain at 50 uCi/110 uL, iv administered 6 hrs […] LPS challenge measured after 2 hrs post drug dose; assay type: ADME, organism-based; conditions: in vivo; method in brief: as §2
Liver [6] = experiment: Biodistribution in LPS treated C57BL/6N mouse liver at 50 uCi/110 uL, iv administered 6 hrs […] LPS challenge measured after 5 mins post drug dose; assay type: ADME, organism-based; conditions: in vivo
Method in brief: (§3)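 Male C57BL/6N mice, 6-8 weeks; LPS (E. coli O127:B8) in PBS, 10 mg/kg i.v., given 6 h before tracer. HPLC-purified [18F]tracer ~50 μCi in 10% ethanol/saline i.v. via tail vein. Killed at 5 min, 30 min, 1 h or 2 h; tissues weighed and gamma-counted against diluted injectate standards. Reported as %ID/g, mean ± SD, n = 4.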

Bone [7] = experiment: Biodistribution in LPS treated C57BL/6N mouse bone at 50 uCi/110 uL, iv administered 6 hrs before LPS challenge measured after 1 hr post drug dose; assay type: ADME, organism-based, Bone element; conditions: in vivo, in the assay text read “6 hrs after LPS challenge” for “6 hrs before LPS challenge”; method in brief: as §2
Kidney [8] = experiment: Biodistribution in C57BL/6N mouse kidney at 50 uCi/110 uL, iv after 5 mins; assay type: ADME, organism-based; conditions: in vivo; method in brief: as §1
Mus musculus = experiment: Biodistribution in LPS treated C57BL/6N mouse at 5 uCi, iv co-administered with nonselective NOS inhibitor 2-amino-4-methylpyridine measured after 1 hr; assay type: ADME, organism-based; conditions: in vivo
Lung [9] = experiment: Biodistribution in C57BL/6N mouse lung at 50 uCi/110 uL, iv after 30 mins; assay type: ADME, organism-based; conditions: in vivo, 0.5 h; method in brief: as §1
Liver [10] = experiment: Biodistribution in C57BL/6N mouse liver at 50 uCi/110 uL, iv after 5 mins; assay type: ADME, organism-based; conditions: in vivo; method in brief: as §1
Blood [11] = experiment: Biodistribution in LPS treated C57BL/6N mouse blood at 50 uCi/110 uL, iv administered 6 hrs […] LPS challenge measured after 30 mins post drug dose; assay type: ADME, organism-based; conditions: in vivo, 0.5 h; method in brief: as §2
Brain [12] = experiment: Biodistribution in LPS treated C57BL/6N mouse brain at 50 uCi/110 uL, iv administered 6 hrs […] LPS challenge measured after 30 mins post drug dose; assay type: ADME, organism-based; conditions: in vivo, 0.5 h; method in brief: as §2
Brain [13] = experiment: Biodistribution in C57BL/6N mouse brain at 50 uCi/110 uL, iv after 2 hrs; assay type: ADME, organism-based; conditions: in vivo; method in brief: as §1
[14] = Metabolic stability in Sprague-Dawley rat whole blood at 400 uCi after 2 hrs; assay type: ADME, tissue-based; conditions: read-out: Stability
Method in brief: (§4)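 Heparinized whole blood (5 mL) from a mature male Sprague-Dawley rat incubated with ~400 μCi [18F]tracer at 37 °C for 5 min to 2 h. Aliquots lysed with 3 volumes of ethanol and centrifuged; supernatant and pellet gamma-counted. Supernatant species analysed by silica TLC (ethyl acetate), identified by co-elution with non-radioactive standard.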

Lung [15] = experiment: Biodistribution in LPS treated C57BL/6N mouse lung at 50 uCi/110 uL, iv administered 6 hrs […] LPS challenge measured after 30 mins post drug dose; assay type: ADME, organism-based; conditions: in vivo, 0.5 h; method in brief: as §3
Muscle tissue [16] = experiment: Biodistribution in LPS treated C57BL/6N mouse muscle at 50 uCi/110 uL, iv administered 6 hrs […] LPS challenge measured after 2 hrs post drug dose; assay type: ADME, organism-based; conditions: in vivo; method in brief: as §3
Bone [17] = experiment: Biodistribution in C57BL/6N mouse bone at 50 uCi/110 uL, iv after 5 mins; assay type: ADME, organism-based, Bone element; conditions: in vivo; method in brief: as §1
Muscle tissue [18] = experiment: Biodistribution in LPS treated C57BL/6N mouse muscle at 50 uCi/110 uL, iv administered 6 hrs […] LPS challenge measured after 5 mins post drug dose; assay type: ADME, organism-based; conditions: in vivo; method in brief: as §3
Blood [19] = experiment: Biodistribution in C57BL/6N mouse blood at 50 uCi/110 uL, iv after 30 mins; assay type: ADME, organism-based; conditions: in vivo, 0.5 h; method in brief: as §1
Brain [20] = experiment: Biodistribution in LPS treated C57BL/6N mouse brain at 50 uCi/110 uL, iv administered 6 hrs […] LPS challenge measured after 5 mins post drug dose; assay type: ADME, organism-based; conditions: in vivo; method in brief: as §2
Muscle tissue [21] = experiment: Biodistribution in C57BL/6N mouse muscle at 50 uCi/110 uL, iv after 30 mins; assay type: ADME, organism-based; conditions: in vivo, 0.5 h; method in brief: as §1
Lung [22] = experiment: Biodistribution in C57BL/6N mouse lung at 50 uCi/110 uL, iv after 5 mins; assay type: ADME, organism-based; conditions: in vivo; method in brief: as §1
Blood [23] = experiment: Biodistribution in C57BL/6N mouse blood at 50 uCi/110 uL, iv after 2 hrs; assay type: ADME, organism-based; conditions: in vivo; method in brief: as §1
Kidney [24] = experiment: Biodistribution in C57BL/6N mouse kidney at 50 uCi/110 uL, iv after 2 hrs; assay type: ADME, organism-based; conditions: in vivo; method in brief: as §1
[25] = Metabolic stability in Sprague-Dawley rat whole blood at 400 uCi after 1 hr; assay type: ADME, tissue-based; conditions: read-out: Stability; method in brief: as §4
Blood [26] = experiment: Biodistribution in LPS treated C57BL/6N mouse blood at 50 uCi/110 uL, iv administered 6 hrs […] LPS challenge measured after 5 mins post drug dose; assay type: ADME, organism-based; conditions: in vivo; method in brief: as §2
Blood [27] = experiment: Biodistribution in C57BL/6N mouse blood at 50 uCi/110 uL, iv after 1 hr; assay type: ADME, organism-based; conditions: in vivo; method in brief: as §1
Liver [28] = experiment: Biodistribution in C57BL/6N mouse liver at 50 uCi/110 uL, iv after 1 hr; assay type: ADME, organism-based; conditions: in vivo; method in brief: as §1
Liver [29] = experiment: Biodistribution in LPS treated C57BL/6N mouse liver at 50 uCi/110 uL, iv administered 6 hrs […] LPS challenge measured after 2 hrs post drug dose; assay type: ADME, organism-based; conditions: in vivo; method in brief: as §3
Heart [30] = experiment: Biodistribution in C57BL/6N mouse heart at 50 uCi/110 uL, iv after 5 mins; assay type: ADME, organism-based; conditions: in vivo; method in brief: as §1
Kidney [31] = experiment: Biodistribution in C57BL/6N mouse kidney at 50 uCi/110 uL, iv after 30 mins; assay type: ADME, organism-based; conditions: in vivo, 0.5 h; method in brief: as §1
Heart [32] = experiment: Biodistribution in LPS treated C57BL/6N mouse heart at 50 uCi/110 uL, iv administered 6 hrs […] LPS challenge measured after 30 mins post drug dose; assay type: ADME, organism-based; conditions: in vivo, 0.5 h; method in brief: as §2
Kidney [33] = experiment: Biodistribution in LPS treated C57BL/6N mouse kidney at 50 uCi/110 uL, iv administered 6 hrs […] LPS challenge measured after 30 mins post drug dose; assay type: ADME, organism-based; conditions: in vivo, 0.5 h; method in brief: as §3

Compound: Cc1cc(N)nc(CC(C)[18F])c1 (centres undefined)
- Drug uptake (Brain [1]): 0.11 % ID/g
- Drug uptake (Muscle tissue [2]): 1.25 % ID/g
- Drug uptake (Brain [3]): 1.6 % ID/g
- Drug uptake (Kidney [4]): 3.95 % ID/g
- Drug uptake (Brain [5]): 0.07 % ID/g
- Drug uptake (Liver [6]): 24.6 % ID/g
- Drug uptake (Bone [7]): 4.3 % ID/g
- Drug uptake (Kidney [8]): 20.6 % ID/g
- Activity (Mus musculus): Not Active
- Drug uptake (Lung [9]): 1.14 % ID/g
- Drug uptake (Liver [10]): 33.2 % ID/g
- Drug uptake (Blood [11]): 2.09 % ID/g
- Drug uptake (Brain [12]): 0.52 % ID/g
- Drug uptake (Brain [13]): 0.07 % ID/g
- remaining at 2 h, 400 uCi [14]: 75%
- Drug uptake (Lung [15]): 1.84 % ID/g
- Drug uptake (Muscle tissue [16]): 0.23 % ID/g
- Drug uptake (Bone [17]): 1.52 % ID/g
- Drug uptake (Muscle tissue [18]): 1.64 % ID/g
- Drug uptake (Blood [19]): 1.22 % ID/g
- Drug uptake (Brain [20]): 1.81 % ID/g
- Drug uptake (Muscle tissue [21]): 0.71 % ID/g
- Drug uptake (Lung [22]): 3.33 % ID/g
- Drug uptake (Blood [23]): 0.27 % ID/g
- Drug uptake (Kidney [24]): 0.8 % ID/g
- remaining at 1 h, 400 uCi [25]: 80%
- Drug uptake (Blood [26]): 3.69 % ID/g
- Drug uptake (Blood [27]): 0.31 % ID/g
- Drug uptake (Liver [28]): 2.59 % ID/g
- Drug uptake (Liver [29]): 0.42 % ID/g
- Drug uptake (Heart [30]): 1.5 % ID/g
- Drug uptake (Kidney [31]): 7.3 % ID/g
- Drug uptake (Heart [32]): 1.02 % ID/g
- Drug uptake (Kidney [33]): 10.9 % ID/g
